# Rows were chosen to be rich in hits. Some 4.6% of all compounds tested hit in one or more screens of this group.
# GPR7 antagonist = blocks human GPR7 receptor signaling | AID 1861 | GPR7-expressing cells, fluorescence antagonist assay | P48145 | inhibition, % at 4.4 µM | 290,000 tested, 1.1% active; in the data active = inhibition above about 16%, passing the limit was not always enough;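 also: cells stimulated with the agonist NPW; 0% = agonist with vehicle and 100% = vehicle without agonist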
# TAAR1 antagonist = human TAAR1 antagonism; Q96RJ0; CHO RD-HGA16 TAAR1, Fluo-8 calcium fluorescence, antagonist; inhibition, % at 3 µM; 360,000 tested, 1.5% active;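 active = inhibition above a per-plate cutoff, the mean inhibition of test compounds on that plate plus 3 SD, cut at about 49% in these data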;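 also: 0% = DMSO plus EC80 beta-PEA response and 100% = DMSO alone without agonist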
#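 System: RD-HGA16 CHO cells with stable hTAAR1 and Gα16 | Probe or stimulus: EC80 β-phenethylamine stimulus | Dosing: 3 µM, single point | Times: Dye loading 75 min at 37 °C, then 30 min room temperature | Measured by: Fluo-8 calcium-sensitive fluorescence | Read-out basis: % inhibition of agonist calcium response | Replicates: n of 1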
# OX1R antag-1 = antagonists of human orexin 1 receptor; O43613; CHO/OX1R cells, Fluo-8 calcium fluorescence, orexin A; inhibition, % at 5 µM; 330,000 tested, 0.43% active; AID 434989;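 active = inhibition above its plate's threshold, mean inhibition of all tested compounds on the plate plus 3 SD, cut at about 37% in these data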;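 also: 0% = orexin A challenge wells and 100% = SB-334867-A antagonist wells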
# Target sequence (O43613 whole entry, looked up): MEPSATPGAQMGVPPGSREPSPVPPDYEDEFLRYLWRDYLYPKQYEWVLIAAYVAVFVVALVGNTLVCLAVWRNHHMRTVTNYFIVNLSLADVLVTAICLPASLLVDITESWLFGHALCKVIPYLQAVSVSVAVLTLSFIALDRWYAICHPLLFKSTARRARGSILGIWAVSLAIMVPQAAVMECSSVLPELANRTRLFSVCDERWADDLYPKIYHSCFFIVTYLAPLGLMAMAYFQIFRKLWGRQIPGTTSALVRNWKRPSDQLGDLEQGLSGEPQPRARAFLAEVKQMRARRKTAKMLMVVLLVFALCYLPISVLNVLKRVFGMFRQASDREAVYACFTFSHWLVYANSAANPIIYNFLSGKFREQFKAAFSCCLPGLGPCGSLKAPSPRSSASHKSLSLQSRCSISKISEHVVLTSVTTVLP
# CHO parental Ca = counter-screen: ATP calcium response change in parental CHO cells; parental CHO-K1, ATP-induced calcium, Fluo-8 fluorescence; 330,000 tested, 0.63% active; AID 463079; inhibition, % at 5.6 µM;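 active = inhibition above that plate's mean sample inhibition plus 3 SD, cut at about 26% in these data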;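 also: 0% = ATP-challenged DMSO wells and 100% = DMSO wells without ATP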
#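 Material – parental CHO cells · Reagent – ATP stimulus · Compound – single nominal dose of 5.6 µM per compound · Detection – Fluo-8 fluorescence · Read-out basis – percent inhibition of calcium signal · Controls – ATP-challenged DMSO wells low, unchallenged DMSO wells high · Repeats – no replicates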
# TAAR1 agonist = agonists of human TAAR1. Q96RJ0. CHO RD-HGA16 TAAR1, Fluo-8 calcium fluorescence; vehicle wells 0%, saturating PEA agonist 100%. activation, % at 3 µM. 360,000 tested, 0.99% active;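 active = activation above the mean activation of all test compounds in the run plus 3 SD, cut at about 38% in these data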
#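 Signal – calcium-sensitive Fluo-8 signal, excitation 470-495, emission 515-575 nm · System – RD-HGA16 (CHO) cells co-expressing Gα16 and hTAAR1 · Incubation – 17-24 h seeding, 75 min 37 °C dye, 30 min RT · Compound dosing – 3 µM single concentration · Repeats – no replicates (n 1)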
# OX1R antag-2 = OX1R (human) antagonism. O43613. OX1R-expressing cells, FRET antagonist read-out. inhibition, % at 6.6 µM. 330,000 tested, 1.8% active. AID 485270; in the data active = inhibition mostly above about 38%, no sharp cut-off; inactive = mostly below about 40%;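 also: 0% = agonist challenge alone and 100% = reference antagonist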
# OX1R Fluo8 conf = confirmation of human orexin 1 receptor antagonists. shares compounds with OX1R antag-1. CHO/OX1R cells, orexin A calcium Fluo-8 fluorescence. inhibition, % at 5 µM. 1,100 tested, 38% active; in the data active = inhibition above about 29%;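 also: 0% = agonist challenge alone and 100% = reference antagonist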
# CHO Ca counter = counter-screen for OX1R antagonists: effect in parental CHO cells; shares compounds with OX1R antag-1; parental CHO-K1, ATP-induced calcium, Fluo-8 fluorescence; 1,100 tested, 9.3% active; AID 492965; inhibition, % at 5.6 µM;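 active = inhibition above a per-plate limit, the mean inhibition of that plate's test compounds plus 3 SD, cut at about 25% in these data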;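 also: 0% = ATP challenge with DMSO and 100% = DMSO without ATP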
# An asterisk follows results filed as active; nt = not tested or not shown.
SMILES,GPR7 antagonist,TAAR1 antagonist,OX1R antag-1,CHO parental Ca,TAAR1 agonist,OX1R antag-2,OX1R Fluo8 conf,CHO Ca counter
O=c1[nH]nc(Cc2ccc(-c3ccccc3Cl)o2)c2ccccc12,-15,1,47*,24,18,64,4,-6
CC(=Nc1ccccc1O)c1sc2ccccc2c1O,-3,44,34,24,30,30,11,0
O=C(c1ccco1)N1CCN(c2ncccn2)CC1,-14,-9,23,12,1,-6,5,4
CCOC(=O)CC1C(=O)NCCN1C(=S)NC(=O)c1ccc(C)c(Br)c1 (configuration not stated),nt,-16,nt,nt,2,nt,nt,nt
COc1ccc(CN2C(=O)[C@@H]3Cc4c([nH]c5ccccc45)C(C)(C)N3C2=O)cc1,nt,30,-13,-3,5,6,nt,nt
CCOC(=O)N1CCN(C(=O)c2ccc3c(c2)NC(=O)C(N2CCOCC2)S3)CC1 (configuration not stated),-8,-5,28,6,7,9,4,-1
NNC(=O)c1cc2c(N3CCC(Cc4ccccc4)CC3)ncnc2s1,-8,32,32,17,11,8,14,11
Cc1cccc(C)c1NC(=O)c1ccc([N+](=O)[O-])s1,2,-10,-21,-5,4,46,nt,nt
COc1ccc(CCNC(=O)c2cc3c(=O)n4cccc(C)c4nc3n(CCCN3CCOCC3)c2=N)cc1,-8,5,-18,-16,0,23,nt,nt
Cc1ccc(C)c(NS(=O)(=O)c2c(C)ccc3nsnc23)c1,-20,6,-11,-14,9,28,nt,nt
FC(F)(F)c1nnc(Nc2ccc(Cl)cc2)s1,2,-11,42*,17,9,9,-9,-3
O=C(NNC(=O)c1ccc([N+](=O)[O-])cc1)c1ccc(F)cc1,nt,-20,6,0,5,61,nt,nt
CC(=O)c1c(C)[nH]c(C(=O)COC(=O)c2cc(C)oc2C)c1C,nt,16,18,-5,8,15,nt,nt
C=CC[C@]12C[C@@]3(O[C@H](C4CCCCC4)N=C3C[C@H](c3ccc(OC)cc3)[C@H]1C)N(Cc1ccncc1)C2=O,nt,-51,nt,nt,-2,nt,nt,nt
COc1cc(CCC(=O)OCc2nnc(-c3ccccc3)o2)cc(OC)c1OC,-9,-7,-20,-26,8,13,nt,nt
COc1ccc(CCC(=O)NCc2ccccc2OC)cc1,-6,8,31,-5,0,2,8,2
O=C(NCCSc1c[nH]c2ccccc12)c1ccco1,-5,-17,-3,2,0,14,nt,nt
CC(Oc1ccc(Br)cc1Cl)C(=O)Nc1ccncc1 (configuration not stated),-4,23,31,25,5,5,33*,14
COC(=O)C1=C(C)N(Cc2ccccc2)C(=NCc2cccc(Cl)c2)N[C@H]1c1cccc(F)c1,nt,nt,61*,21,nt,11,51*,9
CC(C)(C)c1ccccc1OCC(=O)Nc1ccccc1C(=O)NCc1cccnc1,-1,58*,43*,16,14,28,8,-15
CC(=O)c1cn(CCOc2ccc(F)cc2)c2ccccc12,13,28,48*,17,7,27,17,0
COc1ccc(N2CCN(C(=O)CSc3ccc([N+](=O)[O-])cc3)CC2)cc1,2,23,32,-12,4,12,21,7
CC1=CC(C)(C)N(S(=O)(=O)c2ccc(C)cc2)c2ccc(C)cc21,14,14,40,0,6,23,-4,56*
O=C(N/N=C/c1ccccn1)c1cc(-c2ccc(Br)cc2)nc2ccccc12,-12,6,50*,20,0,24,40*,23
CC1=CC(C)(C)N2C(=O)C3(NCCc4c3[nH]c3ccccc43)c3cc(C)cc1c32 (configuration not stated),8,-15,-3,4,2,11,nt,nt
SMILES,GPR7 antagonist,TAAR1 antagonist,OX1R antag-1,CHO parental Ca,TAAR1 agonist,OX1R antag-2,OX1R Fluo8 conf,CHO Ca counter
COc1ccc(S(=O)(=O)N(C)C)cc1NC(=O)C1CCN(c2ncnc3sc(C)c(C)c23)CC1,nt,22,nt,nt,11,nt,nt,nt
COC(=O)C[C@@H]1CC[C@@H](NS(=O)(=O)c2cccc(OC)c2)[C@@H](CO)O1,nt,3,nt,nt,3,nt,nt,nt
CCOC(=O)c1csc(Nc2nc3ccc(F)cc3s2)n1,-15,41,39,27,21,15,27,26*
COc1ccc(C(C)(NC(C)=O)c2nc(/C=C/c3ccccc3)cs2)cc1 (configuration not stated),nt,0,nt,nt,2,nt,nt,nt
CC(C)C[C@H]1COc2ccc(Cl)cc2S(=O)(=O)N1,nt,2,nt,nt,-2,nt,nt,nt
O=C(Cc1ccccc1)NCC(=O)N1CCc2ccccc2C1,-5,-7,-9,-11,-1,0,nt,nt
CCNC(=O)c1ccccc1SCc1ccccc1,-1,0,-6,-22,8,27,nt,nt
O=C(CN(C(=O)c1ccccc1Cl)C1CCCCC1)Nc1ccc(Cl)c([N+](=O)[O-])c1,15,17,36,11,6,18,20,6
CCOC(=O)c1ccc(NC(=O)c2cccc(S(=O)(=O)N3c4ccccc4CC3C)c2)s1 (configuration not stated),3,63*,34,6,0,51,26,25*
COc1ccc(CN(C)c2ccc(S(=O)(=O)N3CCN(C)CC3)cc2[N+](=O)[O-])cc1OC,nt,2,46*,6,11,24,3,65*
CC(=O)NC(C)C(=O)OCC(=O)Nc1ccc(Br)cc1 (configuration not stated),10,-6,36,1,19,11,2,4
CC(C)NC(=O)Nc1cccc2c1O[C@H](CN(C)C(=O)Nc1ccc(C(F)(F)F)cc1)[C@@H](C)CN([C@H](C)CO)C2=O,nt,-19,-8,-2,5,7,nt,nt
CC(=O)c1ccc(N2CCN(C(=S)Nc3ccccc3)CC2)cc1,8,-2,-15,0,18,12,nt,nt
CCn1c(SCCN2CCCCC2)nc2c1c(=O)n(C)c(=O)n2C,nt,-6,nt,nt,1,nt,nt,nt

# Screens (PubChem)
